Screening data from PubChem BioAssay.
An excerpt weighted towards active compounds, which were near 4.1% of everything screened.
KCNQ1 pot: potentiators or activators of KCNQ1 channel, primary screen, cell-based, thallium flux, high-throughput | Potassium voltage-gated channel subfamily KQT member 1 (Homo sapiens), P51787 | B-score at 10 µM | AID 2648, 2010 | actives 0.35% (n = 310,000) | CHO-K1 KCNQ1, thallium flux FluxOR fluorescence; active compounds read high;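 active = fluorescence ratio B-score, a plate-corrected score, at least three library SD, with initial intensity B-score within 5 SD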
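System: Stable KCNQ1 CHO-K1 line | Incubation: 90 min dye loading and 20 min compound exposure, both at room temperature | Measure: Ratio B score | Medium: Assay buffer for compound exposure, DMSO matched across wells | Compound dosing: Single-concentration screen | Probe or stimulus: K+/Tl+ depolarizing stimulus | Measured by: Kinetic FluxOR fluorescence, 10 s baseline plus 110 s post-stimulus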
KCNK3 inh: human KCNK3 channel inhibitors, primary screen, CHO cells, FluxOR thallium flux, B-score. Potassium channel subfamily K member 3 (Homo sapiens), O14649. FluxOR fluorescence; active compounds read low. B-score at 10 µM. actives 0.84% (n = 340,000). AID 602410, 2012;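 active = B-score under library mean minus 4 SD, starting fluorescence ratio at most library mean plus 5 SD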;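 note: more negative B-score means stronger inhibition of thallium flux through KCNK3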
Target sequence (O14649 whole entry, looked up): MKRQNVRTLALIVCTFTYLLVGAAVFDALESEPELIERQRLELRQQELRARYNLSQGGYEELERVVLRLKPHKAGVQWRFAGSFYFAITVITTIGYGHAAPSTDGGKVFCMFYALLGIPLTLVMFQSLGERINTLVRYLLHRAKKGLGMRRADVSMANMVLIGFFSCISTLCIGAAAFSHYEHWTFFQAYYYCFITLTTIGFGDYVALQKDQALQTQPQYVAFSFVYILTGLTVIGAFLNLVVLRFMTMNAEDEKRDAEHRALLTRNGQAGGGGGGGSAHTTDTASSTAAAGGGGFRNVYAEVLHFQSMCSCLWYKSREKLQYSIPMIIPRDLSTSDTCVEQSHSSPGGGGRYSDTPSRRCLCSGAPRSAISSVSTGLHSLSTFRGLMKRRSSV
KCNK9 inh: KCNK9 potassium channel inhibitors, primary screen, HEK293 cells, thallium flux; B-score at 10 µM; FluxOR thallium flux fluorescence; active compounds read low; actives 1.2% (n = 310,000); AID 488922, 2010; Potassium channel subfamily K member 9 (Homo sapiens), Q9NPC2;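 active = ratio B-score over 3 SD below the library mean, with starting fluorescence within 5 SD of its mean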;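 note: negative B-score means less thallium flux so channel inhibition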
hERG rescue: hERG rescue from dofetilide block, primary screen, cell-based, CHO-hERG, FluxOR thallium flux, dofetilide IC70; Voltage-gated inwardly rectifying potassium channel KCNH2 (Homo sapiens), Q12809; dofetilide IC70 present; activation (rescue from dofetilide block), less the hit threshold, % at 10 µM; actives 0.51% (n = 310,000);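 active = activation above the mean of controls blocked by dofetilide plus 5 SD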;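 note: thallium influx through hERG after potassium depolarization seen as dye fluorescence rise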
Cl transport mod: KCC2 cotransporter modulators, thallium flux, primary screen, cell-based, HEK293 KCC2, FluoZin-2 fluorescence, MLSMR; KCC2 cells, thallium flux FluoZin-2 fluorescence; B-score of Tl+ flux slope (higher = more flux/activation; lower = inhibition) at 10 µM; actives 2.2% (n = 190,000); AID 1456, 2008;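 active = thallium flux slope and its plate-corrected score both differing from the plate sample mean at a set confidence after two filtering rounds, in either direction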;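 note: slope of fluorescence scaled to starting intensity during 10 to 20 s after thallium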
KCNQ1 block: inhibitors of human KCNQ1 channel, primary screen, cell-based, thallium flux, high-throughput; Potassium voltage-gated channel subfamily KQT member 1 (Homo sapiens), P51787; CHO-K1 KCNQ1, FluxOR thallium flux fluorescence; active compounds read high; B-score at 10 µM; actives 1.3% (n = 310,000); AID 2642, 2010;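 active = compounds whose thallium flux B-score, printed positive for inhibition, exceeds three library SD while starting fluorescence stays within three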;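 note: channel opened by potassium depolarization with thallium stimulus after 20 min compound exposure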
KCC2 secondary: KCC2 modulators in sodium-free buffer, confirmation, cell-based, HEK293 KCC2, thallium flux, secondary assay. shares compounds with Cl transport mod. FluoZin2 fluorescence; active compounds read high. normalised thallium flux (F/F0 slope) at 10 µM. actives 15% (n = 3,700). AID 1713, 2009;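 active = thallium flux slope above the same plate's solvent-only control mean plus 3 SD; inconclusive = the two replicate wells disagree; inactive = no significant difference from solvent-only control wells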
KCC2 bumet counter: thallium flux persisting under bumetanide in KCC2 cells, confirmation, counter-screen for KCC2 modulator project, cell-based, HEK293 KCC2, FluoZin2, secondary assay 3. HEK293-KCC2 + bumetanide/ouabain; active compounds read high. AID 1714, 2009. actives 49% (n = 3,700). normalized thallium flux at 10 µM. shares compounds with Cl transport mod;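 active = thallium entry rate above the same plate's blocked-transporter control wells by more than 3 SD; inconclusive = the two repeat wells disagree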;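 note: raw slope of fluorescence over initial fluorescence between 10 and 20 s after thallium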
KCC2 secondary2: KCC2 modulators without ouabain present, confirmation, cell-based, HEK293 KCC2, thallium flux, FluoZin2, secondary assay 2 | AID 1715, 2009 | normalized thallium flux at 10 µM | actives 23% (n = 3,700) | thallium flux FluoZin2 fluorescence; actives lie on both sides; F/F0 rise rate, 10–20 s post-thallium | shares compounds with Cl transport mod;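 active = thallium flux slope more than 3 SD above or below the plate's solvent-only control mean, mostly below; inconclusive = the two repeat wells disagreed; inactive = no significant shift from solvent-only controls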
HEK counter1: thallium flux modulation in parental HEK cells, confirmation, counter-screen for KCC2 modulator project, cell-based, counterscreen 1 | shares compounds with Cl transport mod | HEK293 parental cells, thallium flux FluoZin2, ouabain; baseline-ratio fluorescence slope, 10–20 s after thallium | thallium flux rate (normalised fluorescence) at 10 µM | actives 46% (n = 3,700) | AID 1716, 2009;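 active = thallium flux rate significantly above the same plate's solvent-only control wells, beyond their mean plus 3 SD; inconclusive = the two replicate wells gave conflicting results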
KCC2 retest ouab: KCC2 inhibitors and activators, ouabain retest, confirmation, HEK-KCC2 cells | shares compounds with Cl transport mod | HEK293-KCC2, thallium flux FluoZin2 fluorescence; bidirectional: low = inhibitor, high = activator | raw Tl+ flux slope (below DMSO = inhibition, above = activation) at 10 µM | actives 48% (n = 3,700) | AID 1717, 2009;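 active = thallium flux slope beyond 3 SD from same-plate DMSO control mean in most replicates, usually higher, sometimes lower; inconclusive = repeat tests gave conflicting results; inactive = no significant difference from controls in most replicates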;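 note: slope of initial-normalized fluorescence between seconds 10 and 20 after thallium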
HEK counter2: native HEK Tl+ uptake effects, second counter-screen – HEK cells, counterscreen 2, counter-screen for KCC2 modulator project, confirmation; shares compounds with Cl transport mod; HEK293 parental, thallium flux FluoZin-2 fluorescence slope; thallium flux slope at 10 µM; actives 33% (n = 3,700); AID 1718, 2009;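 active = thallium flux slope above the same plate's solvent-control mean plus 3 SD in both duplicate wells; inconclusive = duplicate wells that disagreed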;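 note: run without ouabain in cells lacking the KCC2 cotransporter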
Of the large screens only hits and unclear results are named; the others gave an inactive call (follow-up assays come after a bar, where shown).

C=Cc1ncc(OC)c2c1[nH]c1ccccc12	none (no result: Cl transport mod)
COc1ccc2c(c1)CCCC21NC(=O)N(CC(=O)c2cc(F)ccc2F)C1=O (stereo not drawn)	none (no result: KCNQ1 pot, KCNK9 inh, hERG rescue, Cl transport mod, KCNQ1 block)
COc1ccc(-c2csc(NC(=O)Cc3cccc4ccccc34)c2C(=O)O)cc1	Cl transport mod -4.1 | KCC2 secondary inactive | KCC2 bumet counter inactive | KCC2 secondary2 inactive | HEK counter1 inactive | KCC2 retest ouab inactive | HEK counter2 inactive
O=C1OC(c2ccc(O)cc2)(c2ccc(O)cc2)c2ccccc21	Cl transport mod 11 | KCC2 secondary inactive | KCC2 bumet counter 0.0096 | KCC2 secondary2 inactive | HEK counter1 inactive | KCC2 retest ouab 0.025 | HEK counter2 inactive
COc1ccccc1N=Nc1c(C)[nH]n(-c2ccccc2)c1=O	none (no result: Cl transport mod)
CN(C)S(=O)(=O)c1cccc(NC(=O)c2cc3c(cc2Cl)N2CCCCCC2=NS3(=O)=O)c1	Cl transport mod -4.5 | KCC2 secondary inactive | KCC2 bumet counter inactive | KCC2 secondary2 0.023 | HEK counter1 inactive | KCC2 retest ouab 0.014 | HEK counter2 inactive
O=C(/C=C/Nc1nccs1)C(F)(F)Cl	Cl transport mod 8.9 | KCC2 secondary inconclusive | KCC2 bumet counter 0.017 | KCC2 secondary2 0.038 | HEK counter1 0.016 | KCC2 retest ouab inconclusive | HEK counter2 0.015
Cc1ccc(/C=C2\NC(=S)NC2=O)cc1[N+](=O)[O-]	Cl transport mod 3 | KCC2 secondary inactive | KCC2 bumet counter inactive | KCC2 secondary2 inactive | HEK counter1 inactive | KCC2 retest ouab inactive | HEK counter2 inactive
CC1=NN(C(N)=S)C(=O)C1N=Nc1cccc2ccccc12 (stereo not drawn)	Cl transport mod 5.42 (no result: KCNK3 inh) | KCC2 secondary inactive | KCC2 bumet counter 0.0464 | KCC2 secondary2 inactive | HEK counter1 0.0114 | KCC2 retest ouab inconclusive | HEK counter2 inconclusive
CCC(C)(C)n1nnnc1C(c1cc2ccc(C)cc2[nH]c1=O)N(Cc1cccnc1)Cc1ccco1 (stereo not drawn)	none
COC(=O)c1cccc(NC(=S)Nc2ccccc2Cl)c1	none
